Data reported in PMC12401554 (Archives of toxicology, 2023).

Key:
2D HepaRG cells [1] = assay: CometChip assay; format: cell-based, human; conditions: 24-h exposure; for Fold increase of DNA damage over the vehicle control: at the maximum concentration shown in the table
3D HepaRG spheroids [2] = assay: CometChip assay; format: cell-based, human; conditions: for Outcome, CometChip assay / Fold increase of DNA damage over the vehicle control: 24-h exposure; for Fold increase of DNA damage over the vehicle control: at the maximum concentration shown in the table; for BMC50 estimate for DNA strand breakage, rank among the eight nitrosamines: PROAST exponential model
2D HepaRG cells [3] = assay: HT flow-cytometry-based MN assay in 2D HepaRG cells; format: cell-based, human; conditions: for Fold increase of MN formation over the vehicle control: at the maximum concentration shown in the table
3D HepaRG spheroids [4] = assay: HT flow-cytometry-based MN assay in 3D HepaRG spheroids; format: cell-based, human; conditions: for Fold increase of MN formation over the vehicle control: at the maximum concentration shown in the table
[5] = ref European Chemicals Agency (ECHA) Classification and Labelling Inventory; cited from earlier work
rat [6] = conditions: ref Ambient water quality criteria for nitrosamines, US Environmental Protection Agency; cited from earlier work
[7] = system: CYP2A6-expressing TK6 cells; conditions: ref Li et al. 2022; cited from earlier work
2D HepaRG cells [8] = assay: ATP assay; format: cell-based, human; conditions: 24-h exposure, at concentrations up to 10 mM
Outline: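 Differentiated HepaRG cells (passages 16–19) replated at 5 × 10^4 cells/well as 2D monolayers and treated 3 days after seeding. Exposure was 24 h at 37 °C in 5% CO2 in differentiation medium, with final DMSO ≤1%. Viability was read by CellTiter-Glo luminescence as %ATP relative to vehicle control, from at least three independent experiments.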

3D HepaRG spheroids [9] = assay: ATP assay; format: cell-based, human; conditions: 24-h exposure, at concentrations up to 10 mM
Outline: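 Differentiated HepaRG cells (passages 16–19) were seeded at 5 × 10^3 cells per spheroid in ultra-low-attachment plates. On Day 10, 7–8 spheroids were pooled per well and exposed for 24 h at 37 °C in 5% CO2, with final DMSO ≤1%. ATP was measured with the CellTiter-Glo 3D kit as % of vehicle control, from at least three independent experiments.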

3D HepaRG spheroids [10] = assay: MultiFlow DNA damage assay; format: cell-based, human; conditions: 3D HepaRG cultures, PROAST exponential model
Outline: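 Spheroids were exposed for 24 h in differentiation medium containing 100 ng/ml hEGF, then kept 5 days in the same medium without test compound. They were dissociated with Accutase and stained 1 h at room temperature for γH2A.X, phospho-H3 and P53, then analysed by flow cytometry. Responses are median-fluorescence fold-changes versus vehicle. BMC50 (50% increase over vehicle; 90% CI) came from exponential-model benchmark analysis with compound as covariate.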

Sprague–Dawley rats = conditions: treated 5 days each week with 1.8 or 12 mg NDIPA for 50 or 40 weeks; ref Lijinsky and Taylor 1979; cited from earlier work
rat [11] = conditions: ref Lhasa Carcinogenicity Database; cited from earlier work
[12] = ref IARC Monographs, Volumes 1–133; IARC 1978; cited from earlier work
[13] = system: animal species, including frog, rodent, rabbit, and monkey; conditions: ref Bogovski and Bogovski 1981; cited from earlier work
[14] = system: wild-type TK6 cells or TK6 cells transduced with human CYP1A1, 2A6, 2E1, or 3A4 genes; conditions: ref Li et al. 2022; cited from earlier work
Namalva cells = conditions: human Burkitt lymphoblastoid cell line, ref Janzowski et al. 1989; cited from earlier work

Compound	Outcome, CometChip assay (2D HepaRG cells [1])	Outcome, CometChip assay (3D HepaRG spheroids [2])	Outcome, MN assay (2D HepaRG cells [3])	Outcome, MN assay (3D HepaRG spheroids [4])	ECHA classification [5]	Oral rat LD50 (rat [6])	Micronucleus (MN) formation [7]	Phosphorylation of histone H2A.X (γH2A.X) [7]	Fold increase of DNA damage over the vehicle control (2D HepaRG cells [1])	Fold increase of DNA damage over the vehicle control (3D HepaRG spheroids [2])	MN response (in words) (2D HepaRG cells [3])	Fold increase of MN formation over the vehicle control (2D HepaRG cells [3])	MN response (in words) (3D HepaRG spheroids [4])	Fold increase of MN formation over the vehicle control (3D HepaRG spheroids [4])	Gold TD50 in rat (rat [11])	IARC group [12]	also measured
CN(N=O)c1ccccc1 [NMPA, N-nitrosomethylphenylamine]	− (The ratio ≤ 1.5-fold (p ≥ 0.05 vs. vehicle control, green color))	+ + (2 ≤ ratio < 5)	− (The ratio ≤ 1.5-fold (p ≥ 0.05 vs. vehicle control, green color))	+ + (2 ≤ ratio < 5)	Carc.2	280 mg/kg	induced	increased									
CC(C)N(N=O)C(C)C [NDIPA, N-nitrosodiisopropylamine]	− (The ratio ≤ 1.5-fold (p ≥ 0.05 vs. vehicle control, green color))	+ (1.5 ≤ ratio < 2)	− (The ratio ≤ 1.5-fold (p ≥ 0.05 vs. vehicle control, green color))	− (The ratio ≤ 1.5-fold (p ≥ 0.05 vs. vehicle control, green color))	Carc.1B; Muta.1B	850 mg/kg		increased	1.1 fold	1.8 fold	negative	1.1 fold	negative	1.2 fold			BMC50 estimate for DNA strand breakage, rank among the eight nitrosamines (3D HepaRG spheroids [2]): highest; Cytotoxicity (ATP assay) (2D HepaRG cells [8]): less than 30%; Cytotoxicity (ATP assay) (3D HepaRG spheroids [9]): less than 30%; BMC50 value for γH2A.X responses, rank among the eight nitrosamines (3D HepaRG spheroids [10]): highest; Carcinogenicity in Sprague–Dawley rats (in words) (Sprague–Dawley rats): weak carcinogen
CN(CCCC(=O)O)N=O [NMBA, N-nitroso-N-methyl-4-aminobutyric acid]	− (The ratio ≤ 1.5-fold (p ≥ 0.05 vs. vehicle control, green color))	+ + (2 ≤ ratio < 5)	− (The ratio ≤ 1.5-fold (p ≥ 0.05 vs. vehicle control, green color))	+ (1.5 ≤ ratio < 2)	Carc.2		induced	increased	1.0 fold	2.3 fold		1.4 fold		1.8 fold	0.982 mg/kg/day		
CN(C)N=O [NDMA, N-nitrosodimethylamine]	+ + (2 ≤ ratio < 5)	+ + + (ratio ≥ 5 (p < 0.05, red color))	+ + (2 ≤ ratio < 5)	+ + (2 ≤ ratio < 5)	Carc.1B	40 mg/kg										2A	BMC50 estimate for DNA strand breakage, rank among the eight nitrosamines (3D HepaRG spheroids [2]): lowest; BMC50 estimate for %MN, rank among the five positive responses (3D HepaRG spheroids [4]; PROAST exponential model): lowest; Number of different animal species in which tumors were induced [13]: 16
CCN(CC)N=O [NDEA, N-nitrosodiethylamine]	+ + (2 ≤ ratio < 5)	+ + (2 ≤ ratio < 5)	+ (1.5 ≤ ratio < 2)	+ + (2 ≤ ratio < 5)	Carc.1A/1B; Muta.2	280 mg/kg	induced	increased	2.3 fold	2.6 fold		1.7 fold		2.2 fold	0.0265 mg/kg/day	2A	Number of different animal species in which tumors were induced [13]: 26
CCN(N=O)C(C)C [NEIPA, N-nitrosoethylisopropylamine]	− (The ratio ≤ 1.5-fold (p ≥ 0.05 vs. vehicle control, green color))	+ + (2 ≤ ratio < 5)	− (The ratio ≤ 1.5-fold (p ≥ 0.05 vs. vehicle control, green color))	− (The ratio ≤ 1.5-fold (p ≥ 0.05 vs. vehicle control, green color))	Carc.1B	1100 mg/kg	induced	increased	1.5 fold	2.4 fold	negative	1.1 fold	negative	1.3 fold			Cytotoxicity (ATP assay) (2D HepaRG cells [8]): less than 30%; Cytotoxicity (ATP assay) (3D HepaRG spheroids [9]): less than 30%
CCCCN(CCCC)N=O [NDBA, N-nitrosodibutylamine]	+ + (2 ≤ ratio < 5)	+ + (2 ≤ ratio < 5)	+ (1.5 ≤ ratio < 2)	+ + (2 ≤ ratio < 5)	Carc.2	1200 mg/kg		increased	2.4 fold	2.8 fold		1.5 fold		2.3 fold	0.691 mg/kg/day	2B	BMC50 value for γH2A.X responses, rank among the eight nitrosamines (3D HepaRG spheroids [10]): lowest; MN frequency [14]: didn’t increase; Lowest concentration increasing MN formation (Namalva cells): 10 µM; Lowest concentration increasing sister chromatid exchanges (Namalva cells): 1 µM
O=NN1CCN(C2CCCC2)CC1 [CPNP, N-cyclopentyl-4-nitrosopiperazine]	− (The ratio ≤ 1.5-fold (p ≥ 0.05 vs. vehicle control, green color))	+ + (2 ≤ ratio < 5)	− (The ratio ≤ 1.5-fold (p ≥ 0.05 vs. vehicle control, green color))	− (The ratio ≤ 1.5-fold (p ≥ 0.05 vs. vehicle control, green color))	Carc.1B				0.9 fold	2.3 fold	negative	1.4 fold	negative	1.4 fold			
